IC50 data for 13 molecules are collected here from ChEMBL document CHEMBL1140036, “Novel glucagon receptor antagonists with improved selectivity over the glucose-dependent insulinotropic polypeptide receptor” (J Med Chem, 2008).

Each structure is given as a SMILES string.

Chain of Glucagon receptor (P47871 whole entry): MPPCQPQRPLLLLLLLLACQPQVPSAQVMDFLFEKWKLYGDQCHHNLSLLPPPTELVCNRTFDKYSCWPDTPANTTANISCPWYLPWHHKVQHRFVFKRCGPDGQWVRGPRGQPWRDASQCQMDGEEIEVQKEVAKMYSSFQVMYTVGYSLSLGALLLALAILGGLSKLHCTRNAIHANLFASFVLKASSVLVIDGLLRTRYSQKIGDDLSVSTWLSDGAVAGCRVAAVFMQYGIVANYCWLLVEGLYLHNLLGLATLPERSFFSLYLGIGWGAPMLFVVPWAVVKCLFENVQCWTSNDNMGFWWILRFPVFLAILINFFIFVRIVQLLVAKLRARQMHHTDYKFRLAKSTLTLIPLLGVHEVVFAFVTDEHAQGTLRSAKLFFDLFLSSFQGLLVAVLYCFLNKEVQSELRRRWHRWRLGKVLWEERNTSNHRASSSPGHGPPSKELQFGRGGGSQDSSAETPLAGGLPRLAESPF

One assay addresses Glucagon receptor (Homo sapiens, UniProt P47871). Put plainly: Binding affinity to human cloned GluR expressed in BHK cells. In kind it is cell-based. The procedure, abridged: (§1)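 Competitive binding on purified plasma membranes from BHK cells expressing the cloned human receptor (glucagon, GIP or GLP-1 receptor). The glucagon receptor protocol follows earlier published work, and the GIP and GLP-1 assays were done the same way.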
A word on the IC50: it is the concentration that inhibits the measured activity by half. The low end stands for greater potency in that assay, the high end for weaker potency in that assay. As for `CC(C)(C)[C@H]1CC[C@H](N(Cc2ccc(C(=O)NCCC(=O)O)cc2)C(=O)Nc2cc(C(F)(F)F)cc(C(F)(F)F)c2)CC1`, the IC50 is 16 nM.
In turn, `CC(C)(C)c1cccc(NC(=O)N(Cc2ccc(C(=O)NC[C@@H](O)C(=O)O)cc2)c2ccc(C3CCCCC3)cc2)c1` registered an IC50 of 18 nM. The IC50 values of the last two molecules are within 1.5-fold of each other.
Take `CC(C)(C)c1ccc(N(Cc2ccc(C(=O)NCCC(=O)O)cc2)C(=O)Nc2ccc(OC(F)(F)F)cc2)cc1`: the IC50 was 36 nM.
`N#Cc1ccc(NC(=O)N(Cc2ccc(C(=O)NC[C@@H](O)C(=O)O)cc2)c2ccc(C3CCCCC3)cc2)cc1C(F)(F)F`: the IC50 amounted to 9 nM.
The molecule `O=C(NC[C@@H](O)C(=O)O)c1ccc(CN(C(=O)Nc2ccccc2)c2ccc(C3=CCCCC3)cc2)cc1` registered an IC50 of 166 nM.
Molecule `Cc1cc(NC(=O)N(Cc2ccc(C(=O)NC[C@@H](O)C(=O)O)cc2)[C@H]2CC[C@H](C(C)(C)C)CC2)cc(C(F)(F)F)c1` showed an IC50 of 10 nM.
As for `CC(C)(C)c1ccc(N(Cc2ccc(C(=O)NCC(O)C(=O)O)cc2)C(=O)Nc2ccc(OC(F)(F)F)cc2)cc1` (racemic), the IC50 was found to be 55 nM. This IC50 is about 5.5-fold higher than that of the molecule before.
The same measure, in the same setting: then `O=C(NC[C@H](O)C(=O)O)c1ccc(CN(C(=O)Nc2cc(Cl)cc(Cl)c2)c2ccc(C3=CCCCC3)cc2)cc1`, with 51 nM.
The same measure, in the same setting: then `Cc1cc(C)cc(NC(=O)N(Cc2ccc(C(=O)NC[C@@H](O)C(=O)O)cc2)[C@H]2CC[C@H](C(C)(C)C)CC2)c1`, with 27 nM; and `O=C(NC[C@@H](O)C(=O)O)c1ccc(CN(C(=O)Nc2ccc(SC(F)(F)F)cc2)c2ccc(C3CCCCC3)cc2)cc1`, with 6 nM.
Still for that read-out and setting: for `COc1cc(NC(=O)N(Cc2ccc(C(=O)NC[C@@H](O)C(=O)O)cc2)c2ccc(C3CCCCC3)cc2)cc(C(F)(F)F)c1` the value was 9 nM; for `O=C(NC[C@@H](O)C(=O)O)c1ccc(CN(C(=O)Nc2ccc3c(c2)C(F)(F)OC(F)(F)O3)c2ccc(C3=CCCCC3)cc2)cc1`, 6 nM; for `O=C(NC[C@@H](O)C(=O)O)c1ccc(CN(C(=O)Nc2cc(Cl)cc(Cl)c2)c2ccc(C3CCCCC3)cc2)cc1`, 4 nM.

A further assay has as its target T1, Gastric inhibitory polypeptide receptor (Homo sapiens, UniProt P48546).
T1 sequence (P48546 whole entry): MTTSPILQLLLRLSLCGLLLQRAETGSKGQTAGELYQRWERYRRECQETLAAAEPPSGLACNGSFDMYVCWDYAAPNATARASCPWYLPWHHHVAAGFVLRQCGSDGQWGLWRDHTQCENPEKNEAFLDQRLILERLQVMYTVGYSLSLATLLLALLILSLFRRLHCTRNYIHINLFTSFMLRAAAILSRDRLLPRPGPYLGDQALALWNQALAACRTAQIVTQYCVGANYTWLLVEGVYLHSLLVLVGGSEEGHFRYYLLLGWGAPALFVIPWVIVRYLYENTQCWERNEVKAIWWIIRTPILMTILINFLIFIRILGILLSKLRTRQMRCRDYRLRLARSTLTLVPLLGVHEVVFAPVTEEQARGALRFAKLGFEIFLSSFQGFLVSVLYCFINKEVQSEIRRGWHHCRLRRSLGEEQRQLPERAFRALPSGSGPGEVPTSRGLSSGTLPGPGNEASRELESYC
In words: Binding affinity to human cloned GIPR expressed in BHK cells. Format: cell-based. The procedure, abridged:
as §1
For `CC(C)(C)[C@H]1CC[C@H](N(Cc2ccc(C(=O)NCCC(=O)O)cc2)C(=O)Nc2cc(C(F)(F)F)cc(C(F)(F)F)c2)CC1`, the half-inhibitory concentration (IC50) came out at 93 nM.
As to `CC(C)(C)c1cccc(NC(=O)N(Cc2ccc(C(=O)NC[C@@H](O)C(=O)O)cc2)c2ccc(C3CCCCC3)cc2)c1`, the IC50 was 74 nM.
Molecule `CC(C)(C)c1ccc(N(Cc2ccc(C(=O)NCCC(=O)O)cc2)C(=O)Nc2ccc(OC(F)(F)F)cc2)cc1` registered an IC50 of 38 nM.
Still for that read-out and setting: then `N#Cc1ccc(NC(=O)N(Cc2ccc(C(=O)NC[C@@H](O)C(=O)O)cc2)c2ccc(C3CCCCC3)cc2)cc1C(F)(F)F`, with 198 nM.
Same read-out and setting: for `O=C(NC[C@@H](O)C(=O)O)c1ccc(CN(C(=O)Nc2ccccc2)c2ccc(C3=CCCCC3)cc2)cc1` the value was 1390 nM.
`Cc1cc(NC(=O)N(Cc2ccc(C(=O)NC[C@@H](O)C(=O)O)cc2)[C@H]2CC[C@H](C(C)(C)C)CC2)cc(C(F)(F)F)c1` had an IC50 of 98 nM. Against the preceding molecule, the IC50 is about 14-fold lower.
Consider `CC(C)(C)c1ccc(N(Cc2ccc(C(=O)NCC(O)C(=O)O)cc2)C(=O)Nc2ccc(OC(F)(F)F)cc2)cc1` (racemic), for which the IC50 worked out at 315 nM.
In turn, `O=C(NC[C@H](O)C(=O)O)c1ccc(CN(C(=O)Nc2cc(Cl)cc(Cl)c2)c2ccc(C3=CCCCC3)cc2)cc1` showed an IC50 of 445 nM.
Molecule `Cc1cc(C)cc(NC(=O)N(Cc2ccc(C(=O)NC[C@@H](O)C(=O)O)cc2)[C@H]2CC[C@H](C(C)(C)C)CC2)c1` showed a half-maximal inhibitory concentration (IC50) of 220 nM.
On to `O=C(NC[C@@H](O)C(=O)O)c1ccc(CN(C(=O)Nc2ccc(SC(F)(F)F)cc2)c2ccc(C3CCCCC3)cc2)cc1`, for which the IC50 was 12 nM.
For `COc1cc(NC(=O)N(Cc2ccc(C(=O)NC[C@@H](O)C(=O)O)cc2)c2ccc(C3CCCCC3)cc2)cc(C(F)(F)F)c1`, the IC50 was found to be 145 nM.
`O=C(NC[C@@H](O)C(=O)O)c1ccc(CN(C(=O)Nc2ccc3c(c2)C(F)(F)OC(F)(F)O3)c2ccc(C3=CCCCC3)cc2)cc1`: the IC50 was 83 nM.
In turn, `O=C(NC[C@@H](O)C(=O)O)c1ccc(CN(C(=O)Nc2cc(Cl)cc(Cl)c2)c2ccc(C3CCCCC3)cc2)cc1` returned an IC50 of 93 nM.

The target in a further assay is Glucagon-like peptide 1 receptor (Homo sapiens, UniProt P43220). In words: Binding affinity to human cloned GLP1R expressed in BHK cells. Format: cell-based. The procedure, abridged: as §1
Chain of Glucagon-like peptide 1 receptor (P43220 whole entry): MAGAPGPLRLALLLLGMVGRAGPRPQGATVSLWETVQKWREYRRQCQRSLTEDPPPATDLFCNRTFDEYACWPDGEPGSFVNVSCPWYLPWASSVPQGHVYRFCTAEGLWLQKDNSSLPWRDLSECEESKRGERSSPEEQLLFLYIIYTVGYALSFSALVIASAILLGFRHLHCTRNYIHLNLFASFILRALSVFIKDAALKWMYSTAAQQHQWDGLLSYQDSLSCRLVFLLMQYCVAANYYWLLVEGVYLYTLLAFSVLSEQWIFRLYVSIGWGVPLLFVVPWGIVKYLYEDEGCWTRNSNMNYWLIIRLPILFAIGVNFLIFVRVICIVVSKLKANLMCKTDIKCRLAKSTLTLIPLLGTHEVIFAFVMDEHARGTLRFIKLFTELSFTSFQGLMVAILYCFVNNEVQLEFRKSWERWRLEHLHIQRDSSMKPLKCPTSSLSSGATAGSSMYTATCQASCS
The molecule `CC(C)(C)c1ccc(N(Cc2ccc(C(=O)NCCC(=O)O)cc2)C(=O)Nc2ccc(OC(F)(F)F)cc2)cc1` registered an IC50 of 10800 nM.
The molecule `O=C(NC[C@H](O)C(=O)O)c1ccc(CN(C(=O)Nc2cc(Cl)cc(Cl)c2)c2ccc(C3=CCCCC3)cc2)cc1` registered an IC50 of 9320 nM.
